Laboratory results: publication PMC10259527 (International Journal of Nanomedicine, 2023)

Key:
[1] = In vivo toxicity in the hepatic AE mouse model; parameters: species or system C57BL/6J mice; details: oral 100 mg/kg once daily for 30 days; for Histopathology of liver parenchyma surrounding the metacestodes: H&E
Summary of the method: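 Female C57BL/6J mice were infected by portal-vein protoscolex injection. At 3 months, after ultrasound-confirmed metacestode growth, mice (n = 8/group) got oral gavage at 100 mg/kg daily for 30 days, dosed with 0.5% CMC suspensions or CMC alone. Sham-operated uninfected mice got portal saline. Afterwards, retro-orbital blood was drawn under isoflurane. Plasma (2000 g, 15 min, 4°C; stored −20°C) was assayed for ALT/AST on an automatic biochemical analyzer.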

Cytotoxicity assay = assay type: cell-based; details: human, HepG2 cells
Summary of the method: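 HepG2 cells were seeded at 5×10^3/well. Treatment ran 48 h at 37°C, 5% CO2: free compound at 10–50 μM, nanoparticle form at 10–100 μM. Controls got vehicle only (0.1% v/v DMSO or deionized water). Viability was read by CCK-8 and normalized to vehicle controls, mean ± SEM.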

[2] = In vivo pharmacokinetic study; parameters: species or system BALB/c mice; details: BALB/c, mouse, plasma
Summary of the method: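 BALB/c mice (5–6 weeks, 20 ± 2 g; n = 6 per time point, 3 male + 3 female) got one IV dose (5 mg/kg) or oral gavage (100 mg/kg). Free compound was given in 5% DMSO/10% solutol HS-15/85% (20% hydroxypropyl-β-cyclodextrin in saline). Tail-vein blood was taken at 0.08–48 h and plasma separated at 2000 g, 15 min. Concentrations were measured by LC–MS/MS; parameters came from non-compartmental analysis.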

[3] = Biodistribution by ex vivo fluorescence imaging of major organs; assay type: in vivo, BALB/c nude mice; details: Cy5.5-labeled, single oral 25 mg/kg, mice
Summary of the method: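 Female BALB/c nude mice, acclimated 1 week and fasted 12 h overnight with water, got one oral dose of 25 mg/kg (by parent mass). Cy5.5-labeled nanoparticles were given in PBS; Cy5.5-labeled free compound as an H2O/DMSO (40:1) suspension. Four mice per group were killed at 2, 4, 6, 8 and 24 h. Heart, liver, lungs, spleen and kidneys were PBS-washed and imaged ex vivo for fluorescence. Liver intensity was quantified (n = 4, mean ± SEM).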

AUC(0-inf) ([2]; both, iv, 5 mg/kg) | AUC(0-t) ([2]; both, iv, 5 mg/kg) | Cmax ([2]; both, iv, 5 mg/kg) | Tmax ([2]; both, iv, 5 mg/kg) | Vd ([2]; both, iv, 5 mg/kg) | clearance ([2]; both, iv, 5 mg/kg) | half-life ([2]; both, iv, 5 mg/kg) | bioavailability ([2]; both, oral, 100 mg/kg) | AUC(0-inf) ([2]; both, po, 100 mg/kg) | AUC(0-t) ([2]; both, po, 100 mg/kg) | Cmax ([2]; both, po, 100 mg/kg) | Tmax ([2]; both, po, 100 mg/kg) | half-life ([2]; both, po, 100 mg/kg) | half-life ([2]; female, po, 100 mg/kg) | half-life ([2]; male, po, 100 mg/kg) | Decrease of fluorescence intensity in the liver from 8 h to 24 h [3] | SMILES | Histopathology of liver parenchyma surrounding the metacestodes [1] | CC50 at 48 h (Cytotoxicity assay) | Liver transaminases (mean ALT and AST values) ([1]; compared to shamed individuals)
– | – | – | – | – | – | – | – | – | – | – | – | – | – | – | – | CCCSc1ccc2nc(NC(=O)OC)[nH]c2c1 [albendazole, reference compound] | inflammatory infiltrate, fibroplastic proliferation, and hepatocellular necrosis | – | –
7.6 µM·h | 7.5 µM·h | 2.6 µM | 0.083 h | 19 L/kg | 32 mL/min/kg | 7 h | 69.8% | 128 µM·h | 104 µM·h | 4.4 µM | 6 h | 17.5 h | 24.6 h | 10.4 h | 49.9% | CCCNCC(O)Cn1c2ccc(Cl)cc2c2cc(Cl)ccc21 (centres unmarked) [Compound H1402, 1-(3,6-dichloro-9H-carbazol-9-yl)-3-(propylamino)propan-2-ol] | inflammatory infiltrate, fibroplastic proliferation, and hepatocellular necrosis | 14.9 µM | various degrees of increase
